Assay: Toxicity liver stage against HepG2, at 10uM
Format: cell-based
Design: test concentration 10 uM, cell line HepG2-A16-CD81EGFP
Settings: human, HepG2-A16-CD81EGFP cells; read-out: INHIBITION
Procedure, shortened: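 Uninfected HepG2-A16-CD81EGFP cells, 3 × 10^3 per well, 1536-well, plated on prespotted compound at 10 μM final, parasite-free screening media added to match infected plates; puromycin 10 μM positive, DMSO 0.5% negative; run in parallel with 48 h PbLuc assay at 37 °C, 5% CO2; viability by CellTiter-Glo luminescence, normalized to controls.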

SMILES | cytotoxicity at 10 µM [%]
CNc1oc(COc2ccc3c(c2)OCO3)nc1C#N | -58.3
Cc1nn(-c2ccccn2)c2c1C(c1cnn(C)c1)SCC(=O)N2 (stereo not given) | -44.1
COc1ccc2cc(NC(=O)CCNc3ncccn3)cnc2c1 | -43
Cn1cnc2cc(CCC(=O)Nc3n[nH]c(C4CC4)n3)ccc21 | 5.21
O=C(N1CCCC1)N1C[C@H]2CC[C@@]3(N=C(c4ccccc4)NC3=O)[C@H]2C1 | 0.516
CC(=O)N1CC[C@@]2(C(=O)Nc3ccccc3)CCN(S(C)(=O)=O)CC[C@@H]12 | 2.96
CCC1=N[C@@]2(CC[C@@H]3CN(S(C)(=O)=O)C[C@@H]32)C(=O)N1CC(C)C | 2.58
COc1ccc(N2CCN(CC(O)c3ccc(C)cc3C)CC2)cc1 (stereo not given) | 11.8
Cc1ccccc1N1CC2(CCN(S(=O)(=O)C3CC3)C2)CC1=O (stereo not given) | 3.12
CN(C)S(=O)(=O)Nc1ccc(Oc2ccc3c(c2)OCO3)cc1 | 1.43
Cc1nn(C)c2cnn(CC(=O)NCc3ccccc3F)c12 | 7.8
COCCC(=O)NCc1ccc(-c2ncncc2C(=O)N(C)C)cc1 | 4.45
CN(C)Cc1cnc(C2CCN(C(=O)c3cccc(F)c3)C2)[nH]1 (stereo not given) | 2.54
O=C(C1CCOCC1)N1CCCC1c1cncc(CN2CCCC2)n1 (stereo not given) | -0.802
Cn1ccc(CN2CC(Cc3nccc4cc[nH]c34)C2)n1 | 9.51
Cc1cc2c(=O)n3c(nc2s1)CCN(C(=O)c1c(C)noc1C)CC3 | 17.7
CC(C)(N)C(=O)N1CCCC(c2cncc(Oc3cccnc3)n2)C1 (stereo not given) | -20.6
CCn1cc(CN2CCC(c3[nH]ncc3S(C)(=O)=O)C2)cn1 (stereo not given) | -2.33
NC(=O)CCCNC(=O)CCc1cc(Br)cs1 | 4.11
CCOc1ccc(N(C)Cc2nc(C)c(C)o2)cc1 | 19.9
Cc1cc(N(Cc2ccccc2F)C2CC2)n2nc(C(F)(F)F)nc2n1 | 0.43
O=C(CSCc1ccncc1)NCC1CCN(C2CC2)C1 (stereo not given) | 0.224

SMILES | cytotoxicity at 10 µM [%]
Cc1ccc(OCC(=O)NC2(C#N)CCSCC2)cc1C | 5.7
CCOc1ccc(SCCNS(=O)(=O)CC)cc1 | 2.71
O=C(Nc1ccccc1F)NC1(CO)CCOCC1 | -46.4
COc1cccc(Cn2cccc(C#N)c2=O)c1 | 11.3
O=C(NCCSc1ccccc1F)NCc1cccnc1 | -5.31
COc1cccc(CCCNC(=O)N2CCC(O)(C(F)(F)F)C2)c1 (stereo not given) | -4.25
Cc1nn(C)c(C)c1C1CCCN1CCOc1ccccc1C#N (stereo not given) | 8.13
CCc1ncncc1C(=O)NCCNc1ncnc2sccc12 | -5.68
Cc1nc(CCNC(=O)NCC(O)c2cccc(Cl)c2)cs1 (stereo not given) | 14
CC(NC(N)=O)C(=O)NCc1ccnc(Oc2ccc(F)cc2)c1 (stereo not given) | 8.26
CC(C)N1CCN(S(=O)(=O)c2ncn(C)c2Cl)CC1 | 13.9
Cn1ncnc1CNC(=O)N(CCCO)C1CCc2ccccc21 (stereo not given) | -5.95
Cc1ccc(OCCC(=O)NC(C)c2ccncc2)cc1 (stereo not given) | -3.86
COc1ccc(Nc2ccc(C#N)cn2)cc1N1CCCC1=O | 10.1
CN(C)S(=O)(=O)c1ccc2c(c1)N(Cc1nccn1C)CCC2 | 2.26
CCOc1ccc(C(=O)NCCCNc2ncccn2)cc1 | 11.5
CCNC(=O)NC1CN(Cc2ccccc2N(C)C)C[C@@H]1OC (stereo not given in full) | -8.11
Cc1ncsc1C(=O)OCCN1CCCc2ccccc21 | 2.42
COc1ccc(C(C)N2CCC(C(=O)NC3CC3)CC2)cc1Cl (stereo not given) | -50.6
CCC(=O)NC1CCCN(Cc2ccc(-n3ccnc3)cc2)C1 (stereo not given) | -47.8
Cc1cc(C(=O)N2CCc3c(ncn3CCc3ccccc3)C2)on1 | -3.58
CCN(CC)S(=O)(=O)N1CCCN(CC2CCCO2)CC1 (stereo not given) | 5.69

SMILES | cytotoxicity at 10 µM [%]
CC1CCCN(c2ccccc2OCC(=O)NC2CCOCC2)C1 (stereo not given) | -23.5
CCOCCC(=O)NCc1ccnc(NC2CC2)c1 | 0.545
COc1cc(C)nc(N2CCN(Cc3nccn3C)CC2)n1 | -1.8
COCC(=O)N1CCC2(CCC2NC(=O)c2ccn(C)c2)CC1 (stereo not given) | -76.4
CN(Cc1cccnc1)CC1CN(C(N)=O)Cc2nccn2C1 (stereo not given) | -80.3
Cc1ccc2c(c1)C1(CCNCC1)CN2C(=O)C(C)C | -77
O=C(c1ccnnc1)N1CCn2cc(CN3CCCCC3)nc2C1 | -74.9
CC(=O)N1CCOC2(CCCN(C(=O)c3ccc(Cl)cc3)C2)C1 (stereo not given) | -66.6
CC(=O)N[C@@H]1CN(Cc2ccccc2C#N)C[C@H]1c1ccc(C)cc1 | -4.27
Cc1nc(C)n(CCCNc2ncnc(C)c2C)n1 | -1.74
CCNc1ncc(C(=O)N(C)CCc2nc3cc(Cl)ccc3[nH]2)cn1 | -45.8
CCc1ncc(C(=O)N(CCOC)Cc2ccccc2F)cn1 | 0.728
COCCN1CCN(C(=O)C(c2cccc(F)c2)N(C)C)CC1 (stereo not given) | 9.63
Cc1ccc(NC(=O)CNC(C)CN2CCOCC2)c(F)c1 (stereo not given) | -51.8
Cc1cccnc1CN1CCN(C(=O)[C@@]23CNC[C@@H]2CN(C)C3)CC1 | 2.3
O=C(c1ccoc1)N1CCn2nc(CN3CCSCC3)cc2C1 | -57.8
Cc1cc(CN2CCC3(CC2)CC(C(=O)O)N(C(=O)C2CC2)C3)oc1C (stereo not given) | -7.32
CC(C)c1nc(CN(C)C(=O)CNC(N)=O)cs1 | 17.4
Cc1cc(-n2nc(C)nc2-c2cn(CCN)nn2)ccn1 | 7.55
CCNc1ncc(C(=O)NCC2OCCc3ccccc32)cn1 (stereo not given) | -53.1
CC1CCCCN1C1CN(C(=O)c2sccc2S(N)(=O)=O)C1 (stereo not given) | -1.45
COC(C)(C)Cn1ccnc1-c1cccc(C(C)N(C)C)c1 (stereo not given) | -3.59

SMILES | cytotoxicity at 10 µM [%]
CC(=O)N1CCCN(C(C(=O)O)c2ccc(C)cc2C)CC1 (stereo not given) | -3.98
CCc1nc(N)nc(NCCC(=O)NC2CCCCC2)c1C | -38.9
CN1[C@@H](c2ccccc2)[C@@H](C(=O)NCC2CCOCC2)C[C@@]1(C)C(=O)O | -40.4
CC(C)[C@@H]1CN(C(=O)NCCc2ccccc2)C[C@H]1NS(=O)(=O)N(C)C | 3.08
CC(C)c1nnsc1CNC(=O)C1CCN(C(=O)C2CCCC2)CC1 | 1.05
Nc1nc2c(c(N3CCCC3)n1)CCN(Cc1ccccn1)CC2 | -35.3
CCn1c(CC2CCN(C(=O)c3cc(C(C)C)n[nH]3)CC2)n[nH]c1=O | -44.4
CC[C@@]1(O)CCN(C(=O)c2ccc(OC(F)F)cc2)C[C@H]1O | 6.2
Cn1ncc(CN2CCc3onc(-c4cccc(F)c4)c3C2)c1C1CC1 | 1.31
COCCC(=O)N1Cc2cnc(Cc3ccc(OC)cc3)nc2C1 | -0.641
O=C(Cn1cccnc1=O)NC(Cc1ccsc1)c1ccccn1 (stereo not given) | -5.66
CN1CCN(C2CCN(CCOc3ccc(C#N)cc3)CC2)C1=O | -1.03
c1cc2n(n1)CC(CNCc1ccc(OC3CCCC3)nc1)CN2 (stereo not given) | -5.17
CC(NC(=O)Cn1cccn1)c1ccc2c(c1)OCCO2 (stereo not given) | -2.23
c1ccc(-n2cc(CNCC3CCCN3c3cccnn3)cn2)cc1 (stereo not given) | -8.85
Cn1ccnc1CN1CCCN(C(=O)c2ccc3c(c2)OCO3)CC1 | -6.61
c1ccc(-n2cc(CNC3CCc4ncnn4C3)nn2)cc1 (stereo not given) | -4.01
Cc1nc(CN2CCN(C(=O)NC(C)c3cccnc3)CC2)cs1 (stereo not given) | -10.4
Cc1nc(C)c(CN2CCOC(CNc3cccnn3)C2)s1 (stereo not given) | -1.71
CCc1nc(CN2CCOC(CNc3cccnn3)C2)cs1 (stereo not given) | -11
O=C(CCCOc1ccc(F)cc1F)N1CCCC1Cn1cccn1 (stereo not given) | -5.67
Cc1nc(CN2CCc3nn(C(C)C)c(=O)cc3C2)oc1C | -7.52

SMILES | cytotoxicity at 10 µM [%]
COc1ccccc1CC(=O)N1CCC(NCc2cccnc2)CC1 | -5.7
CC(C)Cc1noc(CN2CCCC(Cn3cncn3)C2)n1 (stereo not given) | -2.6
CC(C)(C)C(=O)NC(c1nccs1)C1CCN(CC2CCCCC2)CC1 (stereo not given) | 6.5
CCC(CN1CCCC1)NC(=O)Cc1c(C)[nH]c2c(C)cc(C)cc12 (stereo not given) | 14.6
CCCC(=O)N1CCC(O)(Cn2c(CC)nc3ccccc3c2=O)CC1 | -2.03
CCCS(=O)(=O)N1CCC2(CN(c3ccccc3)C(=O)CN2C)C1 (stereo not given) | 4.15
COCCN1CC[C@@H]2OC[C@H](C(=O)NCc3cccs3)C[C@@H]2C1 | 2.7
COc1ccc(CNCc2ccnc(N3CCCC3)c2)c(OC)c1 | 3.45
CC(C)(CO)CNC(=O)c1cc(-c2cc[nH]n2)n2ccccc12 | 20
C[C@@H]1CN(C(=O)c2cccs2)C[C@]12CCN(CCN(C)C)C2=O | 4.4
c1csc(CN2CCCn3cnc(CN4CCCC4)c3C2)c1 | -72.7
Cc1cnc(N2CC[C@@H]3O[C@@H](COCc4ccccn4)CC[C@@H]32)nc1 | -88.3
Cc1ccc(N2CCO[C@H]3CN(Cc4ccoc4)C[C@H]32)nn1 | -70.7
CCOCC1CN(Cc2ccc(F)cc2)Cc2nn(C)cc21 (stereo not given) | -83.3
O=C(c1cccnc1)N1CCn2nnc(COc3ccccn3)c2C1 | -76.2
O=C(C1=CCCC1)N1CCC2(CC1)CC(Oc1cccnc1)CO2 (stereo not given) | -1.58
Cc1noc(C)c1CN1C[C@@H]2CCCO[C@@H]2[C@H](NS(C)(=O)=O)C1 | 12.2
O=C(c1ccc(F)cc1F)N1C[C@@H]2CC[C@H]1CN(Cc1ccccc1)C2 | 5.04
CCC(C)Oc1ccccc1Cn1cc2[nH]cccc-2c1=O (stereo not given) | -0.0261
COc1cccc(C(=O)NC(c2ccccn2)C2CCC(CN)CC2)c1 (stereo not given) | -9.33
CS(=O)(=O)N1C[C@H]2CC[C@@H](C1)N(Cc1ccc3nsnc3c1)C2 | 3.18
CC(C)CCN1C[C@@H]2C[C@H](C(=O)Nc3cccnc3)[C@H](C1)O2 | -82.5

From ChEMBL document CHEMBL4513216, “Probing the Open Global Health Chemical Diversity Library for Multistage-Active Starting Points for Next-Generation Antimalarials” (ACS Infect Dis, 2020)
